Experimental findings from ChEMBL document CHEMBL4017510, “Nitazoxanide Analogs Require Nitroreduction for Antimicrobial Activity in Mycobacterium smegmatis” (J Med Chem, 2017) are described below.

In one data set the test system is Vero. Nature of the data set: Cytotoxicity against African green monkey Vero cells. The format is cell-based. As to conditions: Chlorocebus sabaeus.
Data set [1] has as its system Mycolicibacterium smegmatis. As to the kind of experiment: Antibacterial activity against Mycobacterium smegmatis harboring 126E6 mutant measured after 24 hrs by resazurin microdilution assay. Format: functional. Put shortly: (§1)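 Two-fold drug dilutions in 96-well plates with species-appropriate medium. Each well receives an inoculum of about 1 × 10^3 UFC. Each plate has a no-drug growth control and a no-bacteria medium control. Resazurin is added to 0.003% final. Incubation time and temperature vary by species. MIC is the lowest concentration preventing the blue-to-pink (resorufin) colour change.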
(In general: The colour change of resazurin is a common sign of viable cells or microbes.)

The subject of data set [2] is Mycobacterium tuberculosis. As to the kind of experiment: Antibacterial activity against Mycobacterium tuberculosis H37Rv after 7 days by resazurin microdilution assay. Format: functional. As to conditions: 168 h. Put shortly: as §1
The subject of data set [3] is Mycolicibacterium aurum. As to the kind of experiment: Antibacterial activity against Mycobacterium aurum after overnight incubation by resazurin microdilution assay. Format: functional. Put shortly:
(§2)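 Mycobacteria were cultured in Middlebrook 7H9 with ADC and glycerol, at 32 °C for M. marinum (4 days) or with overnight incubation for M. aurum. Resazurin microdilution used 2-fold dilutions and about 1 × 10^3 UFC per well, with growth and medium controls. Resazurin 0.003% final. MIC defined as the lowest concentration preventing the blue-to-pink change.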

In the next data set the test system is Mycobacterium marinum. As to the kind of experiment: Antibacterial activity against Mycobacterium marinum after 4 days by resazurin microdilution assay. The settings on record: 96 h. Format: functional. Put shortly:
as §2

Data set [4] deals with Mycolicibacterium smegmatis. As to the kind of experiment: Antibacterial activity against Mycobacterium smegmatis MC2 155 by resazurin microdilution assay. Format: functional. The settings on record: str. MC2 155. Put shortly: as §1
Another data set relates to Mycobacterium avium. As to the kind of experiment: Antibacterial activity against Mycobacterium avium after 7 days by resazurin microdilution assay. Format: functional. The settings on record: 168 h. Put shortly: as §1
The test system of a further data set is Escherichia coli. As to the kind of experiment: Antibacterial activity against Escherichia coli after 6 hrs by resazurin microdilution assay. Format: functional. The method, boiled down:
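Clinical isolate of E. coli in Mueller−Hinton broth at 37 °C, 6 h incubation. Two-fold dilution series in 96-well plates with about 1 × 10^3 UFC per well. Growth and medium-only controls were run. Resazurin at 0.003% final. MIC taken as the lowest concentration blocking reduction of resazurin (blue) to resorufin (pink).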

The test system of another data set is Streptococcus agalactiae. As to the kind of experiment: Antibacterial activity against Streptococcus agalactiae NEM316 by resazurin microdilution assay. Format: functional. The method, boiled down: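 S. agalactiae NEM316 in Todd−Hewitt broth at 37 °C. Compounds were tested as 2-fold dilutions in 96 wells with an inoculum of about 1 × 10^3 UFC per well. Controls without antibiotic or without bacteria were included. Resazurin 0.003% final. MIC was the lowest concentration preventing the color change from blue to pink.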

A further data set deals with Staphylococcus aureus. Nature of the data set: Antibacterial activity against Staphylococcus aureus by resazurin microdilution assay. Format: functional. Put shortly: (§3)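 Clinical isolates were grown at 37 °C in Mueller−Hinton broth. Two-fold dilutions were made in 96-well plates and inoculated with about 1 × 10^3 UFC per well. Growth controls (no antibiotic) and medium controls (no bacteria) were included. Resazurin was added to 0.003% final. MIC was the lowest concentration that prevented the blue-to-pink color change.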

The next data set concerns Pseudomonas aeruginosa. Nature of the data set: Antibacterial activity against Pseudomonas aeruginosa by resazurin microdilution assay. The format is functional. The method, boiled down:
as §3

The subject of another data set is Klebsiella aerogenes. Nature of the data set: Antibacterial activity against Enterobacter aerogenes by resazurin microdilution assay. The format is functional. Put shortly:
as §3

The test system of a further data set is Klebsiella pneumoniae. Nature of the data set: Antibacterial activity against Klebsiella pneumoniae by resazurin microdilution assay. The format is functional. Put shortly: as §3
Data set [5] has as its system Mycolicibacterium aurum. As to the kind of experiment: Growth inhibition of Mycobacterium aurum at 0.4 uM after overnight incubation by resazurin microdilution assay relative to control. As to conditions: read-out: GI. The format is functional. Put shortly: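 Single-concentration screen at 0.15 μg/mL (average 0.4 μM). M. aurum (20-fold dilution of an OD600 0.2–0.3 culture) was grown in 7H9 with 0.1% casitone, 0.5% glycerol, OADC and 0.002% resazurin for 18 h at 37 °C. Read-out was ΔOD (OD570 − OD604). Percent viability was normalized to DMSO (100%) and kanamycin (0%) controls.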

The nature of data set [6]: Drug metabolism in Mycobacterium smegmatis 126E6 assessed as NfnB-mediated hydroxyl […] formation after 3 hrs by LC-MS/MS analysis. The format is ADME. The settings on record: mycolicibacterium smegmatis. Put shortly: (§4)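 M. smegmatis wild type or transposon mutant 126E6 was grown in 7H9 to OD600 0.6 at 37 °C. 5 mL aliquots received 0.3 mg of compound or none and were incubated 3 h. Cultures were sonicated, cleared and filtered (0.45 μm), then mixed with acetonitrile/methanol/water. Analysis was aqueous normal-phase LC with ESI QTOF, reported as ion counts per mL, including the hydroxylamine intermediate (m/z 372.0012).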

For data set [7], the system named is Mycolicibacterium smegmatis. Nature of the data set: Antibacterial activity against Mycobacterium smegmatis harboring 126E6 mutant at 51.6 uM measured after 24 hrs by resazurin microdilution assay. Format: functional. The method, boiled down:
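Hypersensitivity screen of the M. smegmatis Tn611 transposon mutant collection. Wells receive 2 μL from each mutant in Middlebrook 7H9 with ADC, 0.05% Tween 80, kanamycin and PANTA, with compound at 20 μg/mL final. Drug-free plates serve as growth controls. Plates are incubated 48 h at 37 °C, with resazurin (0.003% final) added at 24 h. Clones failing to grow are scored.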

In data set [8] the test system is Mycolicibacterium smegmatis. Nature of the data set: Drug metabolism in Mycobacterium smegmatis assessed as hydroxyl […] formation after 3 hrs by LC-MS/MS analysis. Format: ADME. The method, boiled down:
as §4

≈ marks a conversion by molar mass, not a printed value. Calls of active or inactive are those of the source.

The term IC50 denotes the concentration needed to halve the response being measured. By MIC is commonly meant the smallest concentration in the dilution series that meets the test's criterion for growth inhibition. As for `O=C(Nc1ncc([N+](=O)[O-])s1)c1ccc(Cl)cc1Cl`, in the data set on Vero, the IC50 is > 100 µM. Also, the MIC in [1] amounted to 18.6 µM (≈ 5.92 µg/mL); in [2], 78.5 µM (≈ 25 µg/mL); in the data set on Mycolicibacterium aurum [3] it was 2.45 µM (≈ 0.779 µg/mL); in the data set on Mycobacterium marinum, 18.8 µM (≈ 5.98 µg/mL); in data set [4] it was 78.5 µM (≈ 25 µg/mL); in the data set on Mycobacterium avium, 46.6 µM (≈ 14.8 µg/mL). In addition, the MIC in the data set on Escherichia coli is > 93 µM; against Streptococcus agalactiae, > 93 µM; against Staphylococcus aureus, 6.2 µM (≈ 1.97 µg/mL); in the data set on Pseudomonas aeruginosa, 93 µM (≈ 29.6 µg/mL); in the data set with Klebsiella aerogenes, > 93 µM; in the data set on Klebsiella pneumoniae, > 93 µM. In the data set with Mycolicibacterium aurum [5], the inhibition of growth at 0.4 µM was > 40%.
With `CCCOc1ccc(C(=O)Nc2ncc([N+](=O)[O-])s2)cc1Br`, in the data set with Vero, the IC50 is > 100 µM. In addition, the MIC in data set [1] was 10.1 µM (≈ 3.9 µg/mL); in data set [2] it was 77.6 µM (≈ 30 µg/mL); against Mycolicibacterium aurum [3] it was 1 µM (≈ 0.386 µg/mL); against Mycobacterium marinum it was 4.03 µM (≈ 1.56 µg/mL); in data set [4], > 129 µM; in the data set with Mycobacterium avium, 77.7 µM (≈ 30 µg/mL). In addition, the MIC with Escherichia coli was > 129 µM; in the data set with Streptococcus agalactiae, > 129 µM; against Staphylococcus aureus, 2.33 µM (≈ 0.9 µg/mL); against Pseudomonas aeruginosa it was > 129 µM; with Klebsiella aerogenes, > 129 µM; in the data set on Klebsiella pneumoniae, > 129 µM. In addition, the Drug metabolism entry is recorded as “Metabolite_Detected” in [6] and “Metabolite_Notdetected” in data set [8]. Further, the inhibition of growth at 0.4 µM in the data set with Mycolicibacterium aurum [5] was > 40%. In addition, the outcome in data set [7] was Active.
With `O=C(Nc1ncc([N+](=O)[O-])s1)c1ccccc1OC(F)(F)F`, the MIC is 19.6 µM (≈ 6.53 µg/mL) in [1]; 75 µM (≈ 25 µg/mL) in data set [2]; 4.65 µM (≈ 1.55 µg/mL) against Mycolicibacterium aurum [3]; 9 µM (≈ 3 µg/mL) against Mycobacterium marinum; 75 µM (≈ 25 µg/mL) in [4]; 11.7 µM (≈ 3.9 µg/mL) in the data set on Mycobacterium avium. The MIC against Escherichia coli is > 93.6 µM; against Streptococcus agalactiae it was > 93.6 µM; in the data set on Staphylococcus aureus it was 48.8 µM (≈ 16.3 µg/mL); in the data set on Pseudomonas aeruginosa, 93.6 µM (≈ 31.2 µg/mL); with Klebsiella aerogenes, > 93.6 µM; in the data set with Klebsiella pneumoniae, > 93.6 µM. Besides, in the data set on Mycolicibacterium aurum [5], the inhibition of growth at 0.4 µM is > 40%.
